Results pooled from the literature.
Each line is one published result; the experiments were not run side by side.
CDK9 with cyclin T1: Cyclin-dependent kinase 9, with cyclin T1 (CDK9, Homo sapiens, UniProt P50750)
Stromelysin-2: Stromelysin-2 (Homo sapiens, UniProt P09238)
SGK2: Serine/threonine-protein kinase Sgk2 (SGK2, Homo sapiens, UniProt Q9HBY8)
BMPR2: Bone morphogenetic protein receptor type-2 (BMPR2, Homo sapiens, UniProt Q13873)
FAP: Prolyl endopeptidase FAP (FAP, Homo sapiens, UniProt Q12884)
PSMB6: Proteasome subunit beta type-6 (PSMB6, Homo sapiens, UniProt P28072)

C#Cc1n[nH]c2c(-c3cn([C@@H](C)c4ccccc4)c(=O)[nH]c3=O)cc(F)cc12 — inhibition (CDK9 with cyclin T1; enzyme activity, inhibitor; 0.1 µM): -1.8%
COc1ccc(S(=O)(=O)N(CC(=O)NO)CC(C)C)cc1 — inhibition (Stromelysin-2; enzyme activity, inhibitor; 10 µM): 91%
Cn1cc(-c2cc(F)cc(N3CCn4c(cc5c4CCCC5)C3=O)c2CO)cc(Nc2ccc(N3CCN(C4COC4)CC3)cn2)c1=O — inhibition (SGK2; enzyme activity, inhibitor; 0.1 µM): 12%
Cc1nn(C)cc1-c1nc2c(N3CCN(Cc4ccc(Cl)cc4)CC3)c(Cl)cnc2[nH]1 — remaining binding (BMPR2; binding, competition with immobilised ligand; 1 µM): 100%
C#Cc1n[nH]c2c(-c3cn([C@@H](C)c4ccccn4)c(=O)[nH]c3=O)cc(F)cc12 — inhibition (CDK9 with cyclin T1; enzyme activity, inhibitor; 0.1 µM): 8.9%
N#C[C@@H]1CC(F)(F)CN1C(=O)CNC(=O)c1ccnc2ccccc12 — inhibition (FAP; enzyme activity, inhibitor; 10 nM): 35%
Nc1ccc(-c2nsc(=O)o2)cc1 — kinact/KI (PSMB6; enzyme activity, inhibitor): 1.09 M⁻¹ s⁻¹
COc1ncccc1-c1cnn2ccc(N3CCN(C(=O)OC(C)C)CC3)nc12 — remaining binding (BMPR2; binding, competition with immobilised ligand; 1 µM): 72%
CCOC(=O)c1ccc(OC(=O)CCCCCNC(=N)N)cc1 — inhibition (FAP; enzyme activity, inhibitor; 10 µM): 29%
Oc1cc(Br)cc(Br)c1Oc1ccc(Br)cc1Br — Km (Sulfotransferase 1E1 (SULT1E1, Homo sapiens, UniProt P49888); enzyme activity, substrate): 63.2 µM
Cc1cc(-c2nsc(=O)o2)c(S(C)(=O)=O)s1 — kinact/KI (PSMB6; enzyme activity, inhibitor): 1.4 M⁻¹ s⁻¹
CN(C)C(=O)COC(=O)Cc1ccc(OC(=O)c2ccc(NC(=N)N)cc2)cc1 — inhibition (FAP; enzyme activity, inhibitor; 10 µM): 30%
Nc1ncc(-c2nc(N3CCOCC3)nc(N3CCOCC3)n2)c(C(F)F)n1 — remaining binding (SGK2; binding, competition with immobilised ligand; 10 µM): 84%
N=C(N)c1ccc2cc(OC(=O)c3ccc(N=C(N)N)cc3)ccc2c1 — inhibition (Stromelysin-2; enzyme activity, inhibitor; 10 µM): 0%
Cn1cc(-c2cccc(N3CCc4c(sc5c4CC(C)(C)C5)C3=O)c2CO)cc(Nc2ccncn2)c1=O — inhibition (SGK2; enzyme activity, inhibitor; 1 µM): 3%
